Data reported in PMC10160980 (Proceedings of the National Academy of Sciences of the …, 2023).

Assays:
MDA-MB-231 cells [1] = assay: Matrigel cultures, MDA-MB-231; format: cell-based, human; settings: 100 μM for 2 days, culture 7 days
[2] = tested on: Akt phosphorylation at S473 in HeLa cells; assay: EGF-stimulated Akt activation; format: cell-based, human; settings: EGF 50 nM, 5 min
Summary of the method: (§1)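 Cells were preincubated with a range of test compound concentrations, then stimulated with EGF for 5 min (1.6 nM for MDA-MB-231, 50 nM for HeLa). Cells were then lysed and Akt activation was read by immunoblotting.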

Stability in plasma = format: in vitro ADME; settings: preliminary results
MDA-MB-231 cells [3] = assay: Growth of pretreated MDA-MB-231 cells on plastic dishes; format: cell-based, human; settings: cells treated overnight with 100 μM
[4] = tested on: Akt activation upon stimulation of the GPCR CXCR4 in MDA-MB-231 cells; assay: SDF-1α-stimulated Akt activation; format: cell-based, human; settings: SDF-1α 100 ng/mL, 10 min; IGGi-11me 100 μM; PTX 100 ng/mL
GIV binding to Gαi3 = GIV binding to Gαi3 (Rattus norvegicus, UniProt P08753); assay: Fluorescence polarization
GIV binding to Gαi3, sequence (P08753 whole entry): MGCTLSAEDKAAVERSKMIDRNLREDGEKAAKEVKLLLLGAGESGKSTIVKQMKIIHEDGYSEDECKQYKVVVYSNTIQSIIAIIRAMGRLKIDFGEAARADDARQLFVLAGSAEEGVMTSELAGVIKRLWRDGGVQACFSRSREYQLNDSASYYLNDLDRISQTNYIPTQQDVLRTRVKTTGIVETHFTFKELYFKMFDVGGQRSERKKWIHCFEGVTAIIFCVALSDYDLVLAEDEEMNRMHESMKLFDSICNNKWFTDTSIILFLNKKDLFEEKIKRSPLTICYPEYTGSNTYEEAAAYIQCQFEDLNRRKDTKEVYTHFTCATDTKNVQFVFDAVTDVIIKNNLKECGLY

MDA-MB-231 cells [5] = format: cell-based, human
[6] = Hydrolytic processing of IGGi-11me by cytosolic fraction of MDA-MB-231 cells; format: in vitro ADME, human; settings: 2 hours, 37 °C
BT-549 cells = assay: Tumor cell migration, BT-549; format: cell-based, human; settings: 1-100 μM
Summary of the method: (§2)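 Chemotactic migration toward FBS was measured in a modified Boyden chamber across a range of test compound concentrations. IC50 was derived from the concentration–response data. Results are mean ± SEM (N ≥ 3).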

MCF-10A cells [7] = assay: Cell viability assay, MCF-10A; format: cell-based, human; settings: 100 μM, 24 h
Summary of the method: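 Single-concentration viability screen at 100 μM in MCF-10A cells, run alongside MDA-MB-231 and MCF-7. Values are the mean of N = 3.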

[8] = tested on: GIV-depleted (shGIV) HeLa cells; assay: Tumor cell migration, GIV-depleted HeLa; format: cell-based, human
Summary of the method: (§3)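 GIV-depleted (shGIV) and matched control (shControl) cells were run side by side in a modified Boyden-chamber assay of chemotactic migration toward FBS with test compound. Results are mean ± SEM (N ≥ 3).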

[9] = tested on: GIV-depleted (shGIV) MDA-MB-231 cells; assay: Tumor cell migration, GIV-depleted MDA-MB-231; format: cell-based, human; settings: 100 μM
Summary of the method: as §3

MCF-10A cells [10] = assay: Matrigel cultures, MCF-10A; format: cell-based, human; settings: 100 μM
MDA-MB-231 cells [11] = assay: Cell viability assay; format: cell-based, human; settings: up to 100 μM, 24 h
Summary of the method: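 Cell viability was measured after 24 h incubation with test compound at indicated concentrations. IC50 was derived from the concentration-response data. Mean ± SEM, N ≥ 3.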

MDA-MB-231 cells (CXCR4) = assay: SDF-1α mediated cell migration, MDA-MB-231; format: cell-based, human; settings: SDF-1α as chemoattractant; up to 100 μM
[12] = tested on: Akt phosphorylation at S473 in MDA-MB-231 cells; assay: EGF-stimulated Akt activation; format: cell-based, human
Summary of the method: as §1

[13] = tested on: endogenous β-adrenergic receptors (cAMP via Gαs); assay: Luminescence-based cAMP; format: cell-based, human; settings: 100 μM; isoproterenol 100 nM; HEK293T
Summary of the method: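 HEK293T cells expressing the Glosensor luminescent cAMP sensor plus α2A-AR or GABA_BR were pretreated with test compound (100 μM) or DMSO. They were then stimulated with isoproterenol (100 nM), with or without prestimulation by brimonidine (1 μM) or GABA (100 μM). Luminescence was recorded. Mean ± SEM, N ≥ 3; ANOVA.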

Hs578T cells = assay: Tumor cell migration, Hs578T; format: cell-based, human; settings: 1-100 μM
Summary of the method: as §2

[14] = tested on: Akt activation in GIV-depleted cells (shGIV); assay: EGF-stimulated Akt activation in GIV-depleted cells; format: cell-based, human; settings: 100 μM
Summary of the method: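 GIV-depleted (shGIV) and control (shControl) cells were handled the same way: preincubation with test compound, EGF stimulation for 5 min, lysis, then immunoblotting for Akt activation.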

GIV–Gαi3 binding = GIV–Gαi3 binding (Rattus norvegicus, UniProt P08753); settings: cell-free systems; cited from earlier work
GIV–Gαi3 binding, sequence (P08753 whole entry): as above

SMILES: COC(=O)CCCN(C)S(=O)(=O)c1ccc2c(c1)Cc1cc(S(=O)(=O)N(C)CCCC(=O)OC)ccc1-2 [IGGi-11me]
- growth of MDA-MB-231 cells in Matrigel cultures (MDA-MB-231 cells [1]): overall reduction of cell growth
- EGF-stimulated phosphorylation of Akt at S473, HeLa [2]: reduced, in a dose-dependent manner, the phosphorylation of Akt at S473
- stability in plasma (Stability in plasma): rapidly degraded in plasma
- growth of pretreated MDA-MB-231 cells on plastic dishes (MDA-MB-231 cells [3]): had no effect
- SDF-1α-stimulated Akt activation, MDA-MB-231 [4]: does not block Akt activation
- potency as inhibitor of GIV–Gαi3 binding relative to IGGi-11, FP (GIV binding to Gαi3): lower potency compared to IGGi-11
- inhibition of MDA-MB-231 cell migration, dose dependence (MDA-MB-231 cells [5]; FBS as chemoattractant, 1-100 μM, preincubation): efficiently reduced their ability to migrate
- potency on migration of MDA-MB-231 relative to MCF-7 (MDA-MB-231 cells [5]; GIV^High vs GIV^Low): approximately four times more potent
- conversion to IGGi-11 by cellular esterases [6]: converted to IGGi-11 by esterases present in the cytosol of MDA-MB-231 cells
- inhibition of BT-549 cell migration (BT-549 cells): potency similar to that seen for MDA-MB-231 cells
- viability of MCF-10A cells (MCF-10A cells [7]): did not affect the viability
- cell migration of GIV-depleted HeLa cells [8]: inhibition of tumor cell migration is lost upon depletion of GIV
- cell migration of GIV-depleted MDA-MB-231 cells [9]: had no effect on MDA-MB-231 cell migration upon GIV depletion
- growth of MCF-10A cells in Matrigel cultures (MCF-10A cells [10]): did not affect the growth of nontransformed MCF-10A breast cells in Matrigel cultures
- viability of MDA-MB-231 cells (MDA-MB-231 cells [11]): did not affect the viability
- MDA-MB-231 cell migration toward SDF-1α (MDA-MB-231 cells (CXCR4)): did not affect MDA-MB-231 cell migration
- EGF-stimulated phosphorylation of Akt at S473, MDA-MB-231 ([12]; EGF 1.6 nM, 5 min, PTX 100 ng/mL): reduced, in a dose-dependent manner, the phosphorylation of Akt at S473
- total amount of GIV or Gαi ([12]; immunoblot): did not change the total amount of GIV or Gαi
- cAMP response to isoproterenol in the absence of Gi-mediated regulation [13]: had no effect
- inhibition of Hs578T cell migration (Hs578T cells): potency similar to that seen for MDA-MB-231 cells
- EGF-stimulated Akt activation in GIV-depleted cells [14]: failed to further reduce Akt activation in GIV-depleted cells

SMILES: O=C(Nc1cccc(C(=O)Nc2ccc(S(=O)(=O)O)c3cc(S(=O)(=O)O)cc(S(=O)(=O)O)c23)c1)Nc1cccc(C(=O)Nc2ccc(S(=O)(=O)O)c3cc(S(=O)(=O)O)cc(S(=O)(=O)O)c23)c1 [NF023]
- disruption of the GIV–Gαi interaction (GIV–Gαi3 binding): disrupts the GIV–Gαi interaction
